Experimental data taken from ChEMBL document CHEMBL2093137, “WHO-TDR NTD Screening”.
Converted amounts (≈) assume the structure as drawn.

Assays:
[1] = test system: Trypanosoma brucei brucei; test: WHO-TDR: Human African Trypanosomiasis (HAT); format: functional, organism-based; conditions: Squib-427
In short: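 Values are IC50 figures for antiparasitic potency. They come from a whole-organism screen of 10,000 diverse Life Chemicals compounds against bloodstream-form Trypanosoma brucei (Squib 427 strain).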

Trypanosoma cruzi = test: WHO-TDR: Chagas disease; format: functional, organism-based, Homo sapiens; conditions: MRC5
In short: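 Whole-organism screen of a 10,000-compound diverse library from Life Chemicals, filtered for drug-likeness and reactive groups, against intracellular amastigotes of Trypanosoma cruzi Tulahuen CL2 beta-galactosidase strain grown in MRC-5SV2 human lung fibroblast host cells. The assay followed previously published standard procedures, with a reference drug as positive control. Antiparasitic potency is reported as IC50.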

Onchocerca ochengi [2] = test: (§1) WHO-TDR: Onchocerciasis; format: functional; parameters: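 at 12.5 µM on microfilariae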
In short: (§2)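 Values are reported as percent inhibition and as IC50. They come from a whole-organism screen of a 10,000-compound diverse Life Chemicals library against microfilariae of Onchocerca ochengi or Onchocerca lienalis. The screen followed previously published standard procedures, with reference drugs as positive controls.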

Onchocerca ochengi [3] = test: as §1; format: functional; parameters: concentration or dose not given beside the values; in short: as §2; remark: listed apart in the source
Leishmania infantum = test: WHO-TDR: Leishmaniasis; format: functional, organism-based, Mus musculus; conditions: Macrophage
In short: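 Values are IC50 figures for antiparasitic potency. They come from a whole-organism screen of a 10,000-compound diverse Life Chemicals library against Leishmania infantum MHOM/MA(BE)/67 amastigotes inside murine peritoneal macrophage host cells.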

[4] = WHO-TDR: Cytotoxicity; format: toxicity, cell-based; conditions: human, MRC5 cells
Plasmodium falciparum K1 = test: WHO-TDR: Malaria; format: functional, organism-based, Homo sapiens; conditions: Erythrocyte
In short: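 Values are IC50 figures for antiplasmodial potency. They come from a whole-organism screen of 10,000 diverse Life Chemicals compounds against Plasmodium falciparum K1 growing inside human red blood cells, run by previously published standard procedures.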

Schistosoma mansoni = test: WHO-TDR: Schistosomiasis; format: functional; parameters: concentration or dose not given beside the values
In short: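 Values are reported as percent inhibition and IC50. They come from a whole-organism screen of a 10,000-compound diverse Life Chemicals library against larval and/or adult worms of Schistosoma mansoni, Puerto Rican strain. The library had been filtered for drug-likeness and reactive groups.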

Brugia malayi [5] = test: (§3) WHO-TDR: Lymphatic Filariasis; format: functional; parameters: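 tested at 10 µM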
In short: (§4)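 Values are percent inhibition and IC50 from a whole-organism screen against Brugia malayi microfilariae. The compounds, 10,000 in all, came from a diverse Life Chemicals library filtered for drug-likeness and reactive groups.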

Brugia malayi [6] = test: as §3; format: functional; parameters: concentration or dose not given beside the values; in short: as §4; remark: listed apart in the source

| SMILES | IC50 [1] [mg/L] | IC50 (Trypanosoma cruzi) [mg/L] | % Inhibition (Onchocerca ochengi [2]) [%] | % Inhibition (Onchocerca ochengi [3]) [%] | IC50 (Leishmania infantum) [mg/L] | IC50 [4] [mg/L] | IC50 (Plasmodium falciparum K1) [mg/L] | % Inhibition (Schistosoma mansoni) [%] | % Inhibition (Brugia malayi [5]) [%] | % Inhibition (Brugia malayi [6]) [%] |
| --- | --- | --- | --- | --- | --- | --- | --- | --- | --- | --- |
| O=C(CC1CSc2nccc(=O)n21)Nc1ccc(Cl)c(Cl)c1 (stereo not drawn) | > 10.7 | > 10.7 | 100 | 0 | > 10.7 | > 10.7 | > 10.7 | 0 | – | – |
| COc1ccc(CCC(=O)NCC(c2ccsc2)N2CCc3ccccc3C2)cc1 (stereo not drawn) | 4.13 (≈ 9.83 µM) | 4.15 (≈ 9.87 µM) | 100 | 0 | > 12.6 | > 12.6 | 6.14 (≈ 14.6 µM) | 0 | – | – |
| O=C(COc1ccc(F)cc1)NCC(c1ccsc1)N1CCc2ccccc2C1 (stereo not drawn) | 4.19 (≈ 10.2 µM) | 3.73 (≈ 9.09 µM) | 100 | 0 | > 12.3 | > 12.3 | > 12.3 | 0 | – | – |
| CN(C)C(CNS(=O)(=O)c1cc(Cl)ccc1Cl)c1ccsc1 (stereo not drawn) | 3.82 (≈ 10.1 µM) | > 11.4 | 100 | 0 | > 11.4 | > 11.4 | 7.08 (≈ 18.7 µM) | 0 | – | – |
| Cc1ccc(Cl)c2sc(N3CCN(C)CC3)nc12 | 3.05 (≈ 10.8 µM) | 2.38 (≈ 8.46 µM) | 100 | 0 | > 9.55 | > 9.55 | 3.31 (≈ 11.7 µM) | 0 | – | – |
| CSCc1csc(NC(=O)Cc2ccc(Cl)cc2)n1 | 3 (≈ 9.6 µM) | 2.47 (≈ 7.91 µM) | 100 | 75 | > 9.38 | 3.7 (≈ 11.8 µM) | 5.98 (≈ 19.1 µM) | 0 | – | – |
| COc1ccccc1OCC(=O)Nc1nc(CSCc2ccc(F)cc2)cs1 | > 12.6 | > 12.6 | 100 | 0 | > 12.6 | > 12.6 | > 12.6 | 0 | – | – |
| O=C(Nc1nc(CSCc2ccc(F)cc2)cs1)c1ccco1 | > 10.5 | > 10.5 | 100 | 0 | > 10.5 | > 10.5 | > 10.5 | 0 | – | – |
| NC(=O)c1cc(-c2ccccc2)sc1NC(=O)C1COc2ccccc2O1 (stereo not drawn) | 3.65 (≈ 9.6 µM) | 3.4 (≈ 8.93 µM) | 100 | 0 | > 11.4 | 1.92 (≈ 5.04 µM) | 5.78 (≈ 15.2 µM) | 25 | – | – |
| COc1ccc(S(=O)(=O)CC(=O)Nc2sc(-c3ccccc3)cc2C(N)=O)cc1 | 4.28 (≈ 9.95 µM) | > 12.9 | 100 | 0 | > 12.9 | > 12.9 | 6.93 (≈ 16.1 µM) | 0 | – | – |
| NC(=O)c1cc(-c2ccccc2)sc1NC(=O)c1cc2ccccc2o1 | > 10.9 | > 10.9 | 100 | 0 | > 10.9 | > 10.9 | > 10.9 | 0 | – | – |
| NC(=O)c1cc(-c2ccccc2)sc1NC(=O)Cc1ccc2c(c1)OCO2 | 3.65 (≈ 9.6 µM) | > 11.4 | 100 | 0 | > 11.4 | > 11.4 | 5.1 (≈ 13.4 µM) | 0 | – | – |
| CCSc1nnc(-c2ccccc2)c2sc(C)nc12 | 0.146 (≈ 0.508 µM) | 0.259 (≈ 0.901 µM) | 100 | 0 | 2.79 (≈ 9.71 µM) | 4.9 (≈ 17 µM) | 1.39 (≈ 4.82 µM) | 0 | – | – |
| Cc1nc2c(SCC#N)nnc(-c3ccccc3)c2s1 | 6.52 (≈ 21.8 µM) | 0.444 (≈ 1.49 µM) | 25 | 0 | > 8.95 | > 8.95 | 6.75 (≈ 22.6 µM) | 0 | – | – |
| Cc1ccc(N2CCn3c2nnc(C(=O)NCCC2=CCCCC2)c3=O)cc1 | > 11.4 | > 11.4 | 0 | 0 | 3.69 (≈ 9.71 µM) | > 11.4 | 0.152 (≈ 0.4 µM) | 0 | – | – |
| O=C(Nc1nnc(-c2ccno2)o1)c1nc2ccccc2s1 | > 9.4 | > 9.4 | 100 | 0 | > 9.4 | > 9.4 | 6.88 (≈ 22 µM) | 0 | – | – |
| CC1CCCN(S(=O)(=O)c2ccc(C(=O)Nc3nnc(-c4ccno4)o3)cc2)C1 (stereo not drawn) | > 12.5 | > 12.5 | 100 | 0 | > 12.5 | > 12.5 | 5.03 (≈ 12 µM) | 0 | – | – |
| O=C(NCCC1=CCCCC1)c1n[nH]c2ccccc12 | > 8.08 | > 8.08 | 100 | 0 | > 8.08 | > 8.08 | > 8.08 | 0 | – | – |
| CC(C)c1ccc(NC(=O)c2n[nH]c3ccccc23)cc1 | 2.65 (≈ 9.49 µM) | 2.58 (≈ 9.23 µM) | 100 | 0 | > 8.38 | > 8.38 | > 8.38 | 0 | – | – |
| O=C(NCCc1c[nH]c2ccccc12)c1n[nH]c2ccccc12 | > 9.13 | 8.2 (≈ 27 µM) | 100 | 0 | > 9.13 | > 9.13 | > 9.13 | 0 | – | – |
| O=C(NCc1cc(-c2ccccc2F)on1)c1ccc(Br)o1 | > 11 | > 11 | 100 | 0 | > 11 | > 11 | > 11 | 0 | – | – |
| O=C(CC1CSc2nccc(=O)n21)Nc1cc(C(F)(F)F)cc(C(F)(F)F)c1 (stereo not drawn) | > 12.7 | > 12.7 | 100 | 0 | > 12.7 | > 12.7 | > 12.7 | 0 | – | – |
| Cc1cc(=O)n2c(n1)SCC2CC(=O)NCCC(c1ccccc1)c1ccccc1 (stereo not drawn) | 4.07 (≈ 9.71 µM) | > 12.6 | 100 | 0 | > 12.6 | > 12.6 | 6.43 (≈ 15.3 µM) | 0 | – | – |
| Cc1ccc2nc(-c3ccc(NC(=O)CC4CSc5nc(C)cc(=O)n54)cc3)sc2c1 (stereo not drawn) | > 13.5 | > 13.5 | 100 | 0 | > 13.5 | > 13.5 | 3.38 (≈ 7.54 µM) | 0 | – | – |
| O=C(Nc1ccc(C(F)(F)F)cc1)N1CCN(Cc2nnnn2-c2ccccc2)CC1 | 6.01 (≈ 13.9 µM) | > 12.9 | 100 | – | > 12.9 | > 12.9 | > 12.9 | – | 0 | 0 |
| CN(c1ccccc1)c1nnc(-c2ccc(NC(=O)Cc3cccs3)cc2)s1 | > 12.2 | > 12.2 | 100 | – | 3.95 (≈ 9.71 µM) | > 12.2 | > 12.2 | – | 0 | 25 |
